Marks after values point to notes of the source that are not given here.
Legend:
[1] = Safety and tolerability assessments; format: in vivo, human; conditions: for Deaths / Discontinuations due to TEAEs / Number of TEAEs / Patients reporting TEAEs / Serious TEAEs: ATI-450 n=24
[2] = Plasma pharmacokinetics, single ascending dose cohorts; format: in vivo, human; conditions: for Tmax / half-life / AUC(0-inf) / AUC(0-t) / Cmax / Vd/F: human, plasma, oral; for CL/F: fasted, mean ± SD
[3] = Plasma pharmacokinetics, multiple ascending dose cohorts; format: in vivo, human; conditions: for Tmax at 7 day: median (range)
[4] = test system: p-HSP27 (phosphorylated heat shock protein 27); assay: Ex vivo lipopolysaccharide-stimulated whole blood PD assay, p-HSP27; format: cell-based, human; conditions: inhibitory Emax model, all SAD/MAD cohorts
Method in brief: (§1)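 Healthy adults were dosed orally, fasted. 10 mL blood was drawn: SAD pre-dose, 1, 12 and 24 h; MAD days 1 and 7 pre-dose, 4 and 12 h. Each analyte was read unstimulated, after ex vivo LPS, and after LPS plus 10 μM added test compound. Values were scaled to % day 1 pre-dose (LPS as maximum signal, spiked LPS as maximum inhibition). Plasma levels vs % inhibition were fit by inhibitory Emax (E0, Imax, IC50).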

TNF-α = assay: Ex vivo lipopolysaccharide-stimulated whole blood PD assay, TNF-α; format: cell-based, human
Method in brief: as §1

IL-1β = assay: Ex vivo lipopolysaccharide-stimulated whole blood PD assay, IL-1β; format: cell-based, human
Method in brief: as §1

IL-6 [5] = assay: Ex vivo lipopolysaccharide-stimulated whole blood PD assay, IL-6; format: cell-based, human
Method in brief: as §1

IL-6 [6] = assay: Human whole blood stimulated with IL-1β, IL-6 inhibition; format: cell-based; conditions: data not shown
neutrophils = assay: Clinical laboratory neutrophil counts; format: in vivo, human; conditions: 50 mg BID group
[7] = test system: rat streptococcal cell wall arthritis model; conditions: cited from earlier work
murine model of NOMID = conditions: cited from earlier work
[8] = SAD and MAD cohorts, ATI-450 n=48
[9] = inhibitory Emax model, all SAD/MAD cohorts
[10] = maximum observed (up to), versus baseline

Cc1cnc(-c2ccnc(C(C)(C)O)n2)cc1-n1c(C)cc(OCc2ncc(F)cc2F)c(Cl)c1=O [ATI-450]
Deaths ([1]; MAD cohort): 0
Discontinuations due to TEAEs ([1]; MAD cohort): 0
Number of TEAEs ([1]; MAD cohort): 24
Patients reporting TEAEs ([1]; MAD cohort): 12 (50.0) n (%)
Serious TEAEs ([1]; MAD cohort): 0
Subjects with TEAEs considered related to study drug ([1]; SAD 10 mg cohort): 0 subjects
Subjects with TEAEs considered related to study drug ([1]; SAD 30 mg cohort (nausea, headache, dizziness)): 2 [33%] subjects
Subjects with TEAEs considered related to study drug ([1]; SAD 50 mg cohort (headache)): 1 [17%] subjects
Subjects with TEAEs considered related to study drug ([1]; SAD 100 mg cohort (dizziness)): 1 subjects
Findings in vital signs, electrocardiograms, or clinical laboratory values ([1]; SAD and MAD cohorts): No clinically significant findings
TEAE: Abdominal pain [1, 8]: 2 (4.2) n (%)
TEAE: Constipation [1, 8]: 3 (6.3) n (%)
TEAE: Dizziness [1, 8]: 6 (12.5) n (%)
TEAE: Headache [1, 8]: 10 (20.8) n (%)
TEAE: Nausea [1, 8]: 2 (4.2) n (%)
TEAE: Upper respiratory tract infection [1, 8]: 3 (6.3) n (%)
TEAE: Vomiting [1, 8]: 0 n (%)
Deaths ([1]; SAD cohort): 0
Discontinuations due to TEAEs ([1]; SAD cohort): 0
Number of TEAEs ([1]; SAD cohort): 15
Patients reporting TEAEs ([1]; SAD cohort): 7 (29.2) n (%)
Serious TEAEs ([1]; SAD cohort): 0
Tmax [2]: 2 to 4 h
half-life [2]: 8.5 to 11.2 h
AUC(0-inf) ([2]; 10 mg): 285 ± 78.4 ng·h/mL
AUC(0-t) ([2]; 10 mg): 276 ± 77.8 ng·h/mL
Cmax ([2]; 10 mg): 39.4 ± 10.4 ng/mL
Tmax ([2]; 10 mg): 2 h
Vd/F ([2]; 10 mg): 430 ± 124 L
half-life ([2]; 10 mg): 8.5 ± 3.2 h
AUC(0-inf) ([2]; 30 mg): 1100 ± 247 ng·h/mL
AUC(0-t) ([2]; 30 mg): 1070 ± 244 ng·h/mL
Cmax ([2]; 30 mg): 122 ± 33.4 ng/mL
Tmax ([2]; 30 mg): 4 h
Vd/F ([2]; 30 mg): 451 ± 202 L
half-life ([2]; 30 mg): 10.7 ± 3.3 h
AUC(0-inf) ([2]; 50 mg): 1460 ± 270 ng·h/mL
AUC(0-t) ([2]; 50 mg): 1430 ± 254 ng·h/mL
Cmax ([2]; 50 mg): 161 ± 20.4 ng/mL
Tmax ([2]; 50 mg): 3 h
Vd/F ([2]; 50 mg): 445 ± 94.7 L
half-life ([2]; 50 mg): 9.1 ± 2.4 h
AUC(0-inf) ([2]; 100 mg): 3650 ± 523 ng·h/mL
AUC(0-t) ([2]; 100 mg): 3490 ± 476 ng·h/mL
Cmax ([2]; 100 mg): 426 ± 111 ng/mL
Tmax ([2]; 100 mg): 2 h
Vd/F ([2]; 100 mg): 440 ± 190 L
half-life ([2]; 100 mg): 11.2 ± 5.8 h
CL/F ([2]; single dose 10 mg): 37.0 ± 8.8 L/h
CL/F ([2]; single dose 30 mg, one subject excluded): 28.4 ± 7.1^a L/h
CL/F ([2]; single dose 50 mg): 35.1 ± 6.3 L/h
CL/F ([2]; single dose 100 mg): 27.9 ± 4.3 L/h
Increase in AUC0-inf across dose range ([2]; single doses, 10 to 100 mg): ~12.8 fold
Increase in AUC0-t across dose range ([2]; single doses, 10 to 100 mg): ~12.6 fold
Increase in Cmax across dose range ([2]; single doses, 10 to 100 mg): approximately 10.8 fold
CLss/F ([3]; 10 mg BID, day 7, mean ± SD): 37.4 ± 10.9 L/h
Cmin ([3]; 10 mg BID, day 7, mean ± SD): 8.1 ± 3.1 ng/mL
Rac, AUCtau (accumulation ratio for AUCtau) ([3]; 10 mg BID, day 7, mean ± SD): 1.4 ± 0.3
Rac, Cmax (accumulation ratio for Cmax) ([3]; 10 mg BID, day 7, mean ± SD): 1.6 ± 0.6
CLss/F ([3]; 30 mg BID, day 7, mean ± SD): 33.9 ± 5.9 L/h
Cmin ([3]; 30 mg BID, day 7, mean ± SD): 28.8 ± 10.7 ng/mL
Rac, AUCtau (accumulation ratio for AUCtau) ([3]; 30 mg BID, day 7, mean ± SD): 1.4 ± 0.3
Rac, Cmax (accumulation ratio for Cmax) ([3]; 30 mg BID, day 7, mean ± SD): 1.2 ± 0.3
CLss/F ([3]; 50 mg BID, day 7, mean ± SD): 37.3 ± 11.7 L/h
Cmin ([3]; 50 mg BID, day 7, mean ± SD): 58.7 ± 32.8 ng/mL
Rac, AUCtau (accumulation ratio for AUCtau) ([3]; 50 mg BID, day 7, mean ± SD): 1.3 ± 0.4
Rac, Cmax (accumulation ratio for Cmax) ([3]; 50 mg BID, day 7, mean ± SD): 1.3 ± 0.5
Increase in AUCtau over dose range ([3]; 10 to 50 mg BID, day 1): 5.9 fold
Increase in Cmax over dose range ([3]; 10 to 50 mg BID, day 1): 5.4 fold
Increase in AUCtau over dose range ([3]; 10 to 50 mg BID, day 7): 5.2 fold
Increase in Cmax over dose range ([3]; 10 to 50 mg BID, day 7): 4.2 fold
Day of administration by which steady state appeared to be reached ([3]; all BID dose levels, based on mean Ctrough days 2 through 6): ≤ 2 days
AUC ([3]; human, plasma, oral, 10 mg): 288 ± 81.5 ng·h/mL
AUC(0-t) ([3]; human, plasma, oral, 10 mg): 365 ± 111 ng·h/mL
Cmax at 7 day ([3]; human, plasma, oral, 10 mg): 51.8 ± 15.8 ng/mL
Vd/F ([3]; human, plasma, oral, 10 mg): 517 ± 203 L
concentration at 7 day ([3]; human, plasma, oral, 10 mg): 24 ± 6.8 ng/mL
half-life ([3]; human, plasma, oral, 10 mg, t1/2, 10 mg BID, day 7, mean ± SD): 9.6 ± 2.1 h
Tmax at 7 day ([3]; human, plasma, oral, 10 mg, 10 mg BID, day 7): 2 h
AUC ([3]; human, plasma, oral, 30 mg): 909 ± 163 ng·h/mL
AUC(0-t) ([3]; human, plasma, oral, 30 mg): 1200 ± 309 ng·h/mL
Cmax at 7 day ([3]; human, plasma, oral, 30 mg): 146 ± 33.6 ng/mL
Vd/F ([3]; human, plasma, oral, 30 mg): 483 ± 85.1 L
concentration at 7 day ([3]; human, plasma, oral, 30 mg): 75.6 ± 13.4 ng/mL
half-life ([3]; human, plasma, oral, 30 mg, t1/2, 30 mg BID, day 7, mean ± SD): 10.3 ± 3.2 h
Tmax at 7 day ([3]; human, plasma, oral, 30 mg, 30 mg BID, day 7): 2 h
AUC ([3]; human, plasma, oral, 50 mg): 1510 ± 660 ng·h/mL
AUC(0-t) ([3]; human, plasma, oral, 50 mg): 2260 ± 1070 ng·h/mL
Cmax at 7 day ([3]; human, plasma, oral, 50 mg): 219 ± 77.8 ng/mL
Vd/F ([3]; human, plasma, oral, 50 mg): 586 ± 163 L
concentration at 7 day ([3]; human, plasma, oral, 50 mg): 126 ± 55 ng/mL
half-life ([3]; human, plasma, oral, 50 mg, t1/2, 50 mg BID, day 7, mean ± SD): 11.6 ± 3.7 h
Tmax at 7 day ([3]; human, plasma, oral, 50 mg, 50 mg BID, day 7): 3 h
half-life ([3]; human, plasma, oral, Mean t1/2 across all SAD and MAD cohorts, all SAD and MAD cohorts): 9 to 12 h
half-life ([3]; human, plasma, oral, Mean terminal t1/2 across doses, 10 to 50 mg BID, day 7): 9 to 12 h
Tmax ([3]; human, plasma, oral, Median tmax across all SAD and MAD cohorts, all SAD and MAD cohorts): 2 to 4 h
Imax (maximum percent inhibition) [4]: greater than 96%
Imax (maximum percent inhibition) (TNF-α; [9]): greater than 96%
Inhibition of TNF-α versus baseline (TNF-α; [10]): up to 92.7%
Imax (maximum percent inhibition) (IL-1β; [9]): 74%
Inhibition of IL-1β versus baseline (IL-1β; [10]): ≤ 83.0%
inhibition at 50 mg (IL-6 [5]; Homo sapiens, 168 h, read-out: IL-6 inhibition): > 50%
Imax (maximum percent inhibition) (IL-6 [5]; [9]): greater than 96%
Potency for inhibiting IL-6 (IL-6 [6]): comparable to that for TNF-α and IL-8
Neutrophil count (neutrophils; day 7 (baseline 3318.4 cells/μL)): 2514.4 cells/μL
Mean reduction in neutrophils (neutrophils; day 7 versus baseline): 24%
Effect in arthritis model [7]: joint protective effects and preserved bone mineral density
Effect on bone marrow levels of IL-1β (murine model of NOMID; NOMID mice, relative to placebo): reduction in bone marrow levels of IL-1β
Effect on disease (murine model of NOMID; transgenic NOMID mice): dramatic attenuation of disease

Source: publication PMC8203602 (Clinical Pharmacology : Advances and Applications, 2021)
